# Measured values from ChEMBL document CHEMBL4689842, “EUbOPEN Chemogenomics Library wave 1” (2021).
# System: HEK-293T
# Assay: Multiplex assay against HEK293T;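 for Population Tubulin-Different-Phenotype (%): share of the cells with healthy nuclei that show this phenotype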
# Format: toxicity, cell-based
# Conditions: human
# How it was run: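 Live cells were stained at seeding with Hoechst33342, BioTracker Green Microtubule Cytoskeleton Dye, MitoTracker Red and Annexin V Alexa Fluor 680. Following compound addition, they were imaged on a CQ1 microscope at 37°C and 5% CO2 and gated by CellPathfinder machine learning into Hoechst high-intensity objects or normal cells, with normal cells split into healthy, pyknosed or fragmented nuclei and pyknosed cells into mitotic or apoptotic. Tubulin, mitochondrial-mass and membrane-permeability phenotypes are per cents of healthy-nucleus cells.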
# [1] = 12 h, 1 µM, compound concentration 1 uM, replicate 1
# [2] = 12 h, 1 µM, compound concentration 1 uM, replicate 2
# [3] = 12 h, 10 µM, compound concentration 10 uM, replicate 1
# [4] = 12 h, 10 µM, compound concentration 10 uM, replicate 2
# [5] = 24 h, 1 µM, compound concentration 1 uM, replicate 1
# [6] = 24 h, 1 µM, compound concentration 1 uM, replicate 2
# [7] = 24 h, 10 µM, compound concentration 10 uM, replicate 1
# [8] = 24 h, 10 µM, compound concentration 10 uM, replicate 2
# [9] = 48 h, 1 µM, compound concentration 1 uM, replicate 1
# [10] = 48 h, 1 µM, compound concentration 1 uM, replicate 2
# [11] = 48 h, 10 µM, compound concentration 10 uM, replicate 1
# [12] = 48 h, 10 µM, compound concentration 10 uM, replicate 2
structure (smiles),measurement,setting,value
CN1CCC[C@@H]1CCO[C@](C)(c1ccccc1)c1ccc(Cl)cc1.O=C(O)/C=C/C(=O)O [CLEMASTINE FUMARATE],Population Apoptotic (%),[1],56%
same,Population Fragmented Nuclei (%),[1],10%
same,Population Healthy Nuclei (%),[1],23%
same,Population Hoechst High Intensity Objects (%),[1],9%
same,Population Membrane Permeable-Phenotype (%),[1],5%
same,Population Mitochondria Different-Phenotype (%),[1],96%
same,Population Mitotic Cells (%),[1],43%
same,Population Normal (%),[1],90%
same,Population Pyknosed Nuclei (%),[1],65%
same,Population Tubulin-Different-Phenotype (%),[1],78%
same,Total Cell Count,[1],278
same,Population Apoptotic (%),[2],25%
same,Population Fragmented Nuclei (%),[2],4%
same,Population Healthy Nuclei (%),[2],32%
same,Population Hoechst High Intensity Objects (%),[2],3%
same,Population Membrane Permeable-Phenotype (%),[2],13%
same,Population Mitochondria Different-Phenotype (%),[2],48%
same,Population Mitotic Cells (%),[2],75%
same,Population Normal (%),[2],96%
same,Population Pyknosed Nuclei (%),[2],62%
same,Population Tubulin-Different-Phenotype (%),[2],52%
same,Total Cell Count,[2],217
same,Population Apoptotic (%),[3],92%
same,Population Fragmented Nuclei (%),[3],14%
same,Population Healthy Nuclei (%),[3],17%
same,Population Hoechst High Intensity Objects (%),[3],18%
same,Population Membrane Permeable-Phenotype (%),[3],6%
same,Population Mitochondria Different-Phenotype (%),[3],100%
same,Population Mitotic Cells (%),[3],7%
same,Population Normal (%),[3],81%
same,Population Pyknosed Nuclei (%),[3],67%
same,Population Tubulin-Different-Phenotype (%),[3],93%
same,Total Cell Count,[3],209
same,Population Apoptotic (%),[4],85%
same,Population Fragmented Nuclei (%),[4],6%
same,Population Healthy Nuclei (%),[4],15%
same,Population Hoechst High Intensity Objects (%),[4],6%
same,Population Membrane Permeable-Phenotype (%),[4],4%
same,Population Mitochondria Different-Phenotype (%),[4],96%
same,Population Mitotic Cells (%),[4],14%
same,Population Normal (%),[4],93%
same,Population Pyknosed Nuclei (%),[4],78%
same,Population Tubulin-Different-Phenotype (%),[4],92%
same,Total Cell Count,[4],172
same,Population Apoptotic (%),[5],59%
same,Population Fragmented Nuclei (%),[5],12%
same,Population Healthy Nuclei (%),[5],18%
same,Population Hoechst High Intensity Objects (%),[5],21%
same,Population Membrane Permeable-Phenotype (%),[5],0%
same,Population Mitochondria Different-Phenotype (%),[5],95%
same,Population Mitotic Cells (%),[5],40%
same,Population Normal (%),[5],78%
same,Population Pyknosed Nuclei (%),[5],68%
same,Population Tubulin-Different-Phenotype (%),[5],63%
same,Total Cell Count,[5],274
same,Population Apoptotic (%),[6],42%
same,Population Fragmented Nuclei (%),[6],7%
same,Population Healthy Nuclei (%),[6],60%
same,Population Hoechst High Intensity Objects (%),[6],1%
same,Population Membrane Permeable-Phenotype (%),[6],4%
same,Population Mitochondria Different-Phenotype (%),[6],56%
same,Population Mitotic Cells (%),[6],57%
same,Population Normal (%),[6],98%
same,Population Pyknosed Nuclei (%),[6],32%
same,Population Tubulin-Different-Phenotype (%),[6],60%
same,Total Cell Count,[6],273
same,Population Fragmented Nuclei (%),[7],15%
same,Population Healthy Nuclei (%),[7],11%
same,Population Hoechst High Intensity Objects (%),[7],23%
same,Population Membrane Permeable-Phenotype (%),[7],0%
same,Population Mitochondria Different-Phenotype (%),[7],100%
same,Population Normal (%),[7],76%
same,Population Pyknosed Nuclei (%),[7],72%
same,Population Tubulin-Different-Phenotype (%),[7],94%
same,Total Cell Count,[7],211
same,Population Apoptotic (%),[8],92%
same,Population Fragmented Nuclei (%),[8],4%
same,Population Healthy Nuclei (%),[8],20%
same,Population Hoechst High Intensity Objects (%),[8],6%
same,Population Membrane Permeable-Phenotype (%),[8],6%
same,Population Mitochondria Different-Phenotype (%),[8],93%
same,Population Mitotic Cells (%),[8],7%
same,Population Normal (%),[8],93%
same,Population Pyknosed Nuclei (%),[8],74%
same,Population Tubulin-Different-Phenotype (%),[8],93%
same,Total Cell Count,[8],159
same,Population Apoptotic (%),[9],66%
same,Population Fragmented Nuclei (%),[9],21%
same,Population Healthy Nuclei (%),[9],11%
same,Population Hoechst High Intensity Objects (%),[9],23%
same,Population Membrane Permeable-Phenotype (%),[9],4%
same,Population Mitochondria Different-Phenotype (%),[9],88%
same,Population Mitotic Cells (%),[9],33%
same,Population Normal (%),[9],76%
same,Population Pyknosed Nuclei (%),[9],66%
same,Population Tubulin-Different-Phenotype (%),[9],72%
same,Total Cell Count,[9],276
same,Population Apoptotic (%),[10],21%
same,Population Fragmented Nuclei (%),[10],4%
same,Population Healthy Nuclei (%),[10],81%
same,Population Hoechst High Intensity Objects (%),[10],1%
same,Population Membrane Permeable-Phenotype (%),[10],5%
same,Population Mitochondria Different-Phenotype (%),[10],29%
same,Population Mitotic Cells (%),[10],78%
same,Population Normal (%),[10],98%
same,Population Pyknosed Nuclei (%),[10],13%
same,Population Tubulin-Different-Phenotype (%),[10],60%
same,Total Cell Count,[10],406
same,Population Apoptotic (%),[11],86%
same,Population Fragmented Nuclei (%),[11],24%
same,Population Healthy Nuclei (%),[11],1%
same,Population Hoechst High Intensity Objects (%),[11],23%
same,Population Membrane Permeable-Phenotype (%),[11],0%
same,Population Mitochondria Different-Phenotype (%),[11],100%
same,Population Mitotic Cells (%),[11],13%
same,Population Normal (%),[11],76%
same,Population Pyknosed Nuclei (%),[11],73%
same,Population Tubulin-Different-Phenotype (%),[11],66%
same,Total Cell Count,[11],230
same,Population Apoptotic (%),[12],97%
same,Population Fragmented Nuclei (%),[12],14%
same,Population Healthy Nuclei (%),[12],15%
same,Population Hoechst High Intensity Objects (%),[12],8%
same,Population Membrane Permeable-Phenotype (%),[12],8%
same,Population Mitochondria Different-Phenotype (%),[12],83%
same,Population Mitotic Cells (%),[12],2%
same,Population Normal (%),[12],91%
same,Population Pyknosed Nuclei (%),[12],69%
same,Population Tubulin-Different-Phenotype (%),[12],75%
same,Total Cell Count,[12],168
